PG9 binder: PG9 antibody binding by small molecule. TR-FRET gp120-PG9 antibody binding. inhibition, % at 6.7 µM. hit rate 0.43% among 360,000; in the data active means inhibition above about 8.5%
Rev-erbA mod: modulates human Rev-erb alpha binding to DNA. P20393. AID 1259318. hit rate 0.79% among 370,000. Rev-erbα–FITC-DNA binding, fluorescence polarization, 90 min. activity, % at 10 µM;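 active means activity above about 14%, limit read from the data; passing the limit was not always enough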;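 further: 0% = DMSO wells with 35 nM protein and 100% = DMSO wells with 750 nM protein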
Target sequence (P20393 whole entry, looked up): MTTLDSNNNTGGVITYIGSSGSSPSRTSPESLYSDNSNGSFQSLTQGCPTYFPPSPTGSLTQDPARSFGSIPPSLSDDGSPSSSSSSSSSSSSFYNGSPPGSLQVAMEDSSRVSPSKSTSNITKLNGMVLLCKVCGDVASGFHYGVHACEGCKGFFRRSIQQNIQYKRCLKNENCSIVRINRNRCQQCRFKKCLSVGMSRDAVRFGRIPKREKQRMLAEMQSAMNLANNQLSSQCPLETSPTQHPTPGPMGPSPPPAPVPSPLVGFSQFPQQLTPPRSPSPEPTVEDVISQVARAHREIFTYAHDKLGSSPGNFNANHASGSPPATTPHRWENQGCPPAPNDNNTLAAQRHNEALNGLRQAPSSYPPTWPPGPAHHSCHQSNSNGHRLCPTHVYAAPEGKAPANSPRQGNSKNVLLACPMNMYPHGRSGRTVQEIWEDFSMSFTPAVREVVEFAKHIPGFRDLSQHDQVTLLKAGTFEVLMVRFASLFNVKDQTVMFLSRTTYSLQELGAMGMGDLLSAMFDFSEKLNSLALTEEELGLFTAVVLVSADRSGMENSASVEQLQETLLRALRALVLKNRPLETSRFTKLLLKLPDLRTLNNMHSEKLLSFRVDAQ
NR2E3 ag-1: NR2E3 (human) agonism | Q9Y5X4 | AID 2300 | hit rate 0.12% among 320,000 | GST-NR2E3/biotin-RetCOR TR-FRET, 1536-well | inhibition of corepressor binding, % at 4.78 µM;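 active means percent inhibition above the cutoff of mean plus 3 SD of all tested compounds, set per screening campaign, cut at about 20% in these data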;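 further: 0% = DMSO wells and 100% = biotin wells as full block of FRET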
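Test system: GST-NR2E3 and biotin-RetCOR proteins | Quantity: 1.35 nM GST-tagged NR2E3 final | Medium: Tris pH 7.5 | Also added: 7 nM biotin-RetCOR | Dosing: Compound at 4.8 µM, single dose | Timing: 5 h at 4 °C | Detection: Time-resolved FRET | Read-out basis: Percent inhibition | Benchmarks: Biotin wells as high control, 0.6% DMSO wells as low control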
NR2E3 ag-2: agonists of human NR2E3 nuclear receptor; CHO-S Gal4-NCOR/VP16-NR2E3 two-hybrid, luciferase; inhibition of corepressor binding, % at 3.98 µM; hit rate 0.35% among 360,000; AID 602229;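 active means inhibition above the mean of all tested compounds plus 3 SD, cut at about 70% in these data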;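 further: 0% = DMSO with NR2E3 transfected cells and 100% = cells lacking NR2E3 construct; higher means lower luciferase signal from less NR2E3 corepressor binding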
PG9 binder conf: PG9 antibody binding, confirmed; shares compounds with PG9 binder; inhibition, % at 6.7 µM; hit rate 90% among 1,500; TR-FRET PG9 antibody binding, biochemical; in the data active means inhibition above about 9%
PGV04 Ab binding: PGV04 control antibody binding, counter-screen. AID 651604. hit rate 95% among 1,500. shares compounds with PG9 binder. inhibition, % at 6.7 µM. TR-FRET PGV04 antibody-gp120 binding, biochemical; in the data active means inhibition above about 9.5%
NR1D1 mod conf: confirmation of modulators of human Rev-erb alpha DNA binding; Rev-erb alpha FITC-DNA binding, fluorescence polarization, 90 min; activation, % at 25 µM; AID 1259319; hit rate 61% among 3,000; shares compounds with Rev-erbA mod;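 active means activation at or above a set limit, or at least 3 SD above the negative control mean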;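 further: 0% = 35 nM protein with DMSO and 100% = 750 nM protein high control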
RORg counter: counter-screen for Rev-erb alpha modulators: RORgamma DNA binding | shares compounds with Rev-erbA mod | AID 1259320 | hit rate 8% among 910 | IC50, µM | purified RORgamma protein-FITC-DNA binding, fluorescence polarization;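 active means Compounds whose fitted half-maximal concentration for disrupting protein-DNA binding is below 10 micromolar; the record names Rev-erb in its text, so the target is in doubt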
Active calls of the source: *; i = inactive; / = no result given. Hits are enriched below; roughly 1.4% of the tested compounds scored in any of these assays.

SMILES	PG9 binder	Rev-erbA mod	NR2E3 ag-1	NR2E3 ag-2	PG9 binder conf	PGV04 Ab binding	NR1D1 mod conf	others
COc1ccc(Nc2nc(C)nc3c2oc2ccccc23)c(OC)c1	13*	7	-1	-7	15*	22*	/
COc1ccc(C(=O)N2CCC2(C)C(=O)O)cc1C(F)(F)F (stereo not drawn)	-1	-1	/	-5	/	/	/
Cc1cc(-n2c(SCC(=O)Nc3ccc(F)c(F)c3)nc3n[nH]c(C)c3c2=N)ccc1Cl	21*	51*	1	14	6	8	27*
O=C(N/N=C\c1c(O)ccc2ccccc12)c1ccc(O)cc1	0	-3	2	-25	/	/	/
CCc1cc2cc(C)ccc2nc1SCC(=O)Nc1cc(C)on1	14*	17*	-17	9	11*	31*	26*
Cc1sc2nc(SC(C)C)nc(N)c2c1C	11*	49*	0	-3	8.8*	13*	41*	RORg counter=>40
COC(=O)c1c(-c2ccc(F)cc2)csc1NC(=O)c1ccco1	12*	27*	6	-213	18*	25*	16
Cc1cc(C=O)c(C)n1-c1ccc(Oc2ccc([N+](=O)[O-])cn2)cc1	8.6*	5	-2	-1	10*	15*	/
CC(=O)CC/C=C(\C)CC/C=C(\C)CC/C=C(\C)CCC=C(C)C	/	-4	/	/	/	/	/
COc1ccc2c(-c3ccccc3)cc3nnnn3c2c1	9.9*	16	4	-11	10*	24*	/
CN1CCN(c2cc(=O)n(C3CCCCC3)c(=O)[nH]2)CC1	-1	3	-1	-5	/	/	/
COc1ccc(-c2nc3ccc(C)cn3c2Cc2cccc(F)c2)cc1OC	-1	5	/	-69	/	/	/
CCc1cc2c(C)ccc(C)c2nc1SCC(=O)Nc1c(C)[nH]c(=O)[nH]c1=O	3	-3	0	26	/	/	/
Cc1cccc2cc(C#N)c(SCC(=O)NCc3cccs3)nc12	42*	87*	-7	20	50*	75*	61*	RORg counter=i
CCOC(=O)N(C)[C@H]1C[C@H]2c3[nH]c4c(-c5ccc6c(c5)OCO6)cccc4c3CCN2C(=O)[C@H]1[C@H](C)O	/	-4	/	/	/	/	/
CCOc1ccc(C(=O)OCC(=O)NCCNC(=O)COC(=O)c2ccc(OCC)cc2)cc1	9.1*	-1	1	8	14*	17*	/
CCn1c(=O)cc(OCC(=O)N2CCc3ccccc32)c2ccccc21	40*	45*	/	-19	50*	71*	12*
O=C(Nc1ccc(F)cc1)c1cc2cc(Cl)ccc2[nH]1	11*	43*	4	-55	13*	21*	7
O=C(CCc1ccccc1)N[C@H]1[C@H](OC(=O)c2ccco2)CCC[C@@]12C(=O)N(Cc1ccccc1)c1ccccc12	/	4	/	/	/	/	/
Fc1ccc2[nH]c3c(Cl)ncnc3c2c1	0	-6	4	7	/	/	/
CC(OC(=O)c1cc2sccc2n1C)C(=O)NCc1cccs1 (stereo not drawn)	-1	-3	-1	7	/	/	/
Cc1nn(-c2ccccc2)c(C)c1/C=N/NC(=O)c1[nH][nH]c(=O)c1C	/	-1	/	/	/	/	/
COCCNC(=O)c1c[nH]c2ccc(S(=O)(=O)Nc3ccccc3F)cc2c1=O	9.6*	-1	4	-11	22*	23*	/
COc1cc2c(cc1NC(=O)C(C)N1CCN(S(=O)(=O)c3ccc(C)c(C)c3)CC1)oc1ccccc12 (stereo not drawn)	0	-2	0	-21	/	/	/
CC1(C)Cc2c(C#N)c(SCC(=O)c3ccccc3)nc(N3CCOCC3)c2CO1	42*	-5	1	-1	9.3*	86*	/
SMILES	PG9 binder	Rev-erbA mod	NR2E3 ag-1	NR2E3 ag-2	PG9 binder conf	PGV04 Ab binding	NR1D1 mod conf	others
Cc1sc2nc(SCC(=O)NCc3ccco3)n(-c3ccccc3)c(=O)c2c1C	51*	102*	1	-10	58*	75*	85*
O=C(CCn1c(=S)[nH]c2cc3c(cc2c1=O)OCO3)NCc1ccccc1Cl	0	3	3	-10	/	/	/
CC(COc1ccc(Br)cc1)CN1CCC(C(O)(c2ccccc2)c2ccccc2)CC1 (stereo not drawn)	/	5	/	/	/	/	/
O=C(Cn1cnc2sc(-c3ccccc3)cc2c1=O)NCCc1ccccc1	9.1*	65*	-3	-3	40*	60*	28*
O=C(CSc1nc2ncc(Cl)cc2[nH]1)c1c[nH]c2ccccc12	35*	23*	10	-9	35*	51*	23*
Cc1cc(C)c2nc(SCC(=O)Nc3cc(C)on3)c(C#N)cc2c1	28*	103*	0	3	52*	75*	68*	RORg counter=i
Cn1c(SCC(=O)c2ccccc2)nnc1-c1ccncc1	0	1	-1	-8	/	/	/
O=C(NC1CCSc2ccccc21)c1ccc(C(F)(F)F)cc1 (stereo not drawn)	11*	3	6	-3	11*	18*	/
CCN(CC)C(=O)Cc1c(OC)ccc2cc(Br)ccc12	3	3	4	-9	/	/	/
Cc1cccc(-c2cccc3c4c([nH]c23)[C@@H]2C[C@H](N(C)C(=O)c3ccccc3C)[C@H]([C@H](C)O)CN2CC4)c1	/	-5	/	/	/	/	/
CCc1cccc(NC(=O)c2ccc(Cn3c(=O)[nH]c4ccsc4c3=O)cc2)c1	25*	55*	12	-26	29*	40*	60*	RORg counter=i
CCCCCC[C@@H](CCC)C(=O)O	/	0	/	/	/	/	/
Cc1ccc2oc(=O)c3cnn(CC(=O)N4CCCc5ccccc54)c3c2c1	15*	51*	3	24	35*	51*	44*
O=C(COc1ncnc2ccc(Br)cc12)NCc1ccc2c(c1)OCO2	41*	58*	0	-6	40*	59*	50*	RORg counter=i
CCOC(=O)c1c(NC(=O)C2c3ccccc3Oc3ccccc32)sc(C(N)=O)c1C	33*	41*	5	-9	28*	41*	26*
COC(=O)CSc1nc(C)c(C(=O)Nc2ccccc2C)c(-c2ccc(Cl)cc2)c1C#N	9.1*	26*	-1	-17	7	16*	11
COC(=O)Cn1c(=NC(=O)c2ccc(OC)c(OC)c2)sc2cc(OC)ccc21	33*	64*	5	4	61*	75*	31*	RORg counter=>40
Cc1cc(NC(=O)COc2ccc3oc4ccccc4c3c2)no1	23*	36*	7	0	23*	32*	26*
Cc1nc2ccccn2c1P(=O)(c1ccccc1)c1ccccc1	/	-8	/	/	/	/	/

Source: PubChem BioAssay
